# Experimental data gathered from unrelated publications.
# Lines come from different studies, so protocols differ.
# Target: Serine/threonine-protein kinase 38-like (STK38L, Homo sapiens, UniProt Q9Y2H1)
SMILES,assay,test system,conditions,endpoint,result
CCN1CCC2(CC1)NC(=O)c1c(c3ccc(Cl)c(Cl)c3n1C)C2C#N (racemic),"thermal stability, DSF",,10 µM,ΔTm,0 °C
CNc1cc(Oc2cc(C(=O)Nc3cc(N4CCN(C)CC4)cc(C(F)(F)F)c3)ccc2C)ncn1,"target engagement in cells, inhibitor, chemoproteomics",Huh-7,1 µM,inhibition,-35.6%
Cn1c2c(Cl)c(Cl)ccc2c2cc[nH]c(=O)c21,"thermal stability, DSF",,10 µM,ΔTm,0 °C
C[C@@H]1CN(c2cc(-c3nn(C)c4ccc(OC5(C)CC5)cc34)ncn2)C[C@H](C)O1,"cell-free assay, competition with immobilised ligand",,1 µM,remaining binding,72%
CCN1CCN(Cc2ccc(NC(=O)c3ccc(C)c(Oc4ccnc5[nH]ccc45)c3)cc2C(F)(F)F)CC1,"target engagement in cells, inhibitor, chemoproteomics",Huh-7,10 µM,inhibition,-12.7%
CN(C(=O)c1ccccc1)c1cc(N(C)c2ccc3c(c2)CCc2ccc(C(=O)NCCN4CCOCC4)cc2C3=O)ccc1F,"cell-free assay, competition with immobilised ligand",,1 µM,remaining binding,47%
Cn1c2c(Cl)c(Cl)ccc2c2cn[nH]c(=O)c21,"thermal stability, DSF",,10 µM,ΔTm,0.1 °C
Cc1sc(C(=O)NC2COC2)cc1-n1cc(NC(=O)Nc2c(F)cccc2Cl)cn1,"enzyme activity, inhibitor",,10 µM,remaining activity,95.1%
CN1CC(Oc2cnc(C#N)cc2-c2ccn3nc(NC(=O)C4CC4)cc3c2)C1,"enzyme activity, inhibitor",,1 µM,inhibition,27%
CN1CCC2(CC1)NC(=O)c1c(c3ccc(Cl)c(Cl)c3n1C)C2C#N (racemic),"thermal stability, DSF",,10 µM,ΔTm,0 °C
Cc1ccc(C(=O)Nc2ccc(CN3CCN(C)CC3)c(C(F)(F)F)c2)cc1C#Cc1cnc2cccnn12,enzyme activity,,23.5 nM,remaining activity,99%
Cn1c2c(Cl)c(Cl)ccc2c2cc(N)[nH]c(=O)c21,"thermal stability, DSF",,10 µM,ΔTm,0.3 °C
CS(=O)(=O)N1CCCC(NC(=O)[C@H](CCC2CCCCC2)NC(=O)c2ccc(CNc3ncnc4c3nnn4-c3ccccc3)cc2)C1 (some centres unmarked),"binding, competition with immobilised ligand",,1 µM,remaining binding,24%
COc1cc(-c2cc(-c3ccc(N4CCNCC4)cc3)cnc2C)cc(OC)c1OC,"enzyme activity, inhibitor",,1 µM,inhibition,0%
NS(=O)(=O)c1cc(NC(=O)Cc2ccccc2)ccc1Oc1cccc(Cl)c1,"cell-free assay, competition with immobilised ligand",,1 µM,remaining binding,100%
COc1cc(Cl)c(C(=O)N[C@@H](CN[C@H]2CC[C@@H](N)CC2)Cc2ccc(C#N)cc2)cc1-c1ccc(CN[C@H](C)c2ccc(C)cc2)o1,"enzyme activity, inhibitor",,1 µM,remaining activity,91%
Cc1nc(N2CC[C@@H](O)C2)ncc1-c1cc(C(F)(F)F)cc2[nH]ncc12,"binding, competition with immobilised ligand",,1 µM,remaining binding,87%
CCC1(CC)NC(=O)c2c(c3ccc(Cl)c(Cl)c3n2C)C1C#N (centres unmarked),"thermal stability, DSF",,10 µM,ΔTm,0 °C
O=c1nc(-c2ccccn2)sc2ccccc12,"binding, competition with immobilised ligand",,1 µM,remaining binding,66%
O=C(Nc1cnn(-c2csc(C(=O)NC3COC3)c2)c1)Nc1ccccc1Cl,"enzyme activity, inhibitor",,5 µM,remaining activity,103%
